What all share (assay type): ADME, organism-based, Canis lupus familiaris
Holding throughout (conditions): dog, in vivo

Data set [1] is described as follows: Mean of apparent terminal phase elimination half-life in oral (5 mg/kg) fed dogs. The procedure, abridged:
(§1)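 Three-way crossover in four male beagles: single 2.5 mg/kg iv dose (fed) or 5 mg/kg oral capsule, fed or fasted. Serial heparinized plasma taken up to 24 h. Drug isolated by reverse-phase SPE, quantified by C18 HPLC with fluorescence (ex 312, em 430 nm), LOQ 10 ng/mL. Noncompartmental analysis. […] AUC by trapezoidal rule extrapolated to infinity. F from dose-normalized po/iv AUC ratio.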

Data set [2] is described as follows: Mean of apparent terminal phase elimination half-life after intravenous administration of 2.5 mg/kg in dogs. More on the design: dose 2.5 mg/kg, route intravenous. The method in brief:
(§2)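 Four male beagle dogs, fed, single 2.5 mg/kg iv dose within a three-way crossover. Serial heparinized plasma sampled to 24 h. Drug recovered by reverse-phase solid-phase extraction and measured by HPLC with fluorescence detection (ex 312, em 430 nm); LOQ 10 ng/mL.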

Data set [3] can be described thus: Absolute oral bioavailability in oral (5 mg/kg) fasted dogs. The procedure, abridged: as §1
The nature of data set [4]: Area under the concentration-time curve from time zero to infinity in oral (5 mg/kg) fed dogs. The method in brief:
as §1

The nature of data set [5]: Time to reach maximum observed concentration in oral (5 mg/kg) fed dogs. The procedure, abridged:
as §1

Data set [6] in a line: Area under the concentration-time curve from time zero to infinity in oral (5 mg/kg) fasted dogs. The procedure, abridged:
as §1

Data set [7] can be described thus: Mean of apparent terminal phase elimination half-life in oral (5 mg/kg) fasted dogs. The method in brief:
as §1

A short description of data set [8]: Maximum observed concentration in oral (5 mg/kg) fasted dogs. More on the design: dose 5 mg/kg, route oral. The method in brief:
as §1

The nature of data set [9]: Area under the concentration-time curve from time zero to infinity after intravenous administration of 2.5 mg/kg in dogs. Also noted: dose 2.5 mg/kg, route intravenous. The method in brief: as §2
A short description of data set [10]: Time to reach maximum observed concentration in oral (5 mg/kg) fasted dogs. The method in brief: as §1
Data set [11] in a line: Absolute oral bioavailability in oral (5 mg/kg) fed dogs. The procedure, abridged: as §1
A short description of data set [12]: Maximum observed concentration in oral (5 mg/kg) fed dogs. Also noted: dose 5 mg/kg, route oral. The method in brief: as §1

As a reminder, the half-life is how long it takes for the measured level to halve. Broadly, the bioavailability is dose-corrected exposure relative to a reference, in per cent. Read a low bioavailability as little systemic uptake. A word on the AUC(0-inf): it is the area under the concentration-time curve extrapolated to infinity. The Tmax is the time at which the peak concentration occurs. Usually Cmax stands for the peak of the concentration-time curve. Turning to `COc1ccc(C2(O)OC(=O)C(c3ccc4c(c3)OCO4)=C2Cc2cc(OC)c(OC)c(OC)c2)cc1` (configuration not stated) [PD-156707], the half-life in [1] is 1.9 h; in data set [2], 0.62 h; in data set [7], 1.2 h. Besides, the figures for the bioavailability in data set [3] and in data set [11] were 67% and 20%, respectively. Moreover, the AUC(0-inf) was found to be 590 ng·h/mL in data set [4], 2000 ng·h/mL in [6] and 1500 ng·h/mL in [9]. Besides, the figures for the Tmax in data set [5] and in data set [10] were 2.5 h and 0.69 h, respectively. Further, the maximum concentration (Cmax) is 1520 ng/mL in data set [8] and 480 ng/mL in [12].

Values taken from ChEMBL document CHEMBL1129982, “Structure-activity relationships in a series of orally active gamma-hydroxy butenolide endothelin antagonists” (J Med Chem, 1997).
